# Bioassay records deposited in PubChem by The Scripps Research Institute Molecular Screening Center.
# Sampled rows, rich in hits. Any-hit rate of the full collection: about 1.9%.
# M4 ag: CHRM4 agonism in calcium assay. P08173. CHO-K1 hM4/Gqi5, Fluo-8 calcium fluorescence; vehicle 0%, full acetylcholine response 100%. activation, % at 3 µM. 0.14% of 360,000 active;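 active means activation above the run mean over all test wells plus 3 SD, cut at about 32% in these data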;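 further: peak over basal fluorescence ratio per well then scaled between controls; 0% = DMSO wells and 100% = acetylcholine at EC100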
# M4 antag: CHRM4 antagonism in calcium assay; CHO-hM4 cells, ACh EC80, Fluo-8 calcium fluorescence; AID 624125; 0.73% of 360,000 active; P08173; inhibition, % at 3 µM;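 active means inhibition above its plate's cutoff, the mean inhibition of sample wells plus 3 SD, cut at about 27% in these data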;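 further: 0% = acetylcholine EC80 with DMSO and 100% = DMSO without agonist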
# CHRM4 PAM: CHRM4 positive allosteric modulation | activation, % at 3 µM | P08173 | CHO-K1 hM4/Gqi5, Fluo-8 calcium fluorescence, ACh EC20; 0% = ACh EC20, 100% = maximal ACh | 0.4% of 360,000 active;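 active means activation above its plate's cutoff, the mean activation of sample wells plus 3 SD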
# M5 antag: CHRM5 antagonism in calcium assay; CHO-hM5 cells, Fluo-8 calcium fluorescence, ACh EC80; inhibition, % at 3 µM; 0.59% of 360,000 active; AID 624040;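 active means inhibition above a per-plate cutoff, the mean of that plate's test compounds plus 3 SD, cut at about 27% in these data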;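 further: 0% = acetylcholine EC80 with DMSO and 100% = DMSO without agonist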
# Target sequence (P08912 whole entry, looked up): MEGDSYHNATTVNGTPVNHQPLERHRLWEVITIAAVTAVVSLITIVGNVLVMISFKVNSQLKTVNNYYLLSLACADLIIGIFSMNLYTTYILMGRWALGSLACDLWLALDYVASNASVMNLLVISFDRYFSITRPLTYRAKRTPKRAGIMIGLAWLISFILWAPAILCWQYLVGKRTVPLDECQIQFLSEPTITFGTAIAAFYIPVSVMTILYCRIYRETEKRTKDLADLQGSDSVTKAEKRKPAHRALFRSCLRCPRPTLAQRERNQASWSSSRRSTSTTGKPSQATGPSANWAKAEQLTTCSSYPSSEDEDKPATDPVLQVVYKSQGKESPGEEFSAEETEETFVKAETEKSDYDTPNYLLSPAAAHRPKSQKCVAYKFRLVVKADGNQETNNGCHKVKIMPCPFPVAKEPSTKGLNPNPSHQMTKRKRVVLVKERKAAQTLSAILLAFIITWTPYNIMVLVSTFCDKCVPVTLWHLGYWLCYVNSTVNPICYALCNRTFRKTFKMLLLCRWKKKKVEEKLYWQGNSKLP
# M5 ag: CHRM5 agonism in calcium assay | CHO-K1 hM5 cells, Fluo-8 calcium fluorescence; 0% DMSO wells, 100% maximal acetylcholine response | activation, % at 3 µM | 0.19% of 360,000 active | AID 624037;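 active means activation above the run's mean over test compounds plus 3 SD, cut at about 23% in these data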;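 further: signal is peak over basal fluorescence ratio across the kinetic read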
# M5 PAM: CHRM5 positive allosteric modulation; P08912; CHO-K1 hM5, Fluo-8 calcium, ACh EC20 PAM; 0% = ACh EC20, 100% = ACh EC100; activation, % at 3 µM; 0.3% of 360,000 active; AID 624038;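 active means activation above the run cutoff, the mean activation of all test compounds plus 3 SD, cut at about 18% in these data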
#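 system = human M5 receptor in CHO-K1 cells | reagent = EC20 acetylcholine as agonist stimulus | compound dosing = single-point, 3 µM nominal | incubation = Fluo-8 loading 80 min at 37 °C plus 30 min room temperature | detection = Fluo-8 calcium dye fluorescence, kinetic read | benchmarks = low control EC20 acetylcholine (0%), high control EC100 acetylcholine (100%)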
# Active calls of the source: *; · = no result given.
SMILES,M4 ag,M4 antag,CHRM4 PAM,M5 antag,M5 ag,M5 PAM
C[C@]12CCC(=O)C=C1CCC1C2CC[C@@]2(C)C1CC[C@]2(C)O (some centres not stated),6,1,-6,18,0,-11
N#CC1=C(N)Oc2cc(O)ccc2C1c1ccc2c(c1)OCO2 (configuration not stated),2,2,0,-5,2,3
c1ccc2c(CN3CCCCCCC3)c[nH]c2c1,0,32*,-22,6,-4,-4
C[C@H]1CC[C@@H]2N(C1)C[C@H]1[C@@H]3C[C@H]4[C@@H](CC(=O)[C@H]5C[C@@H](O)CC[C@@]54C)[C@@H]3CC[C@H]1[C@]2(C)O,1,85*,-18,1,-6,-8
COC(=O)C1=C(c2ccc(S(C)(=O)=O)cc2)C[C@@H]2CC[C@H]1N2C,2,-9,1,-3,3,5
Nc1cccc(SC2CC(=O)N(c3ccc(Cl)cc3C(=O)c3ccccc3)C2=O)c1 (configuration not stated),2,-9,0,27*,-2,-6
O=c1[nH]c(O)c(/C=C2/C=CC(c3cc(Cl)ccc3Cl)=N2)c(=O)[nH]1,2,11,2,6,-1,2
CC(=O)OCC[N+](C)(C)C,96*,79*,-21,98*,100*,-13
CN(C)C(=O)Oc1noc2cc(Cl)ccc12,-1,10,27,-2,3,16
CCN(CC)CCC(=O)O[C@H]1CC[C@]2(C)C3CC[C@@]4(C)C(CC[C@]4(C)O)C3CC[C@H]2C1 (some centres not stated),29,28*,-10,27,1,-37
CN1CCC(OC(=O)Cc2ccccc2)CC1,0,8,-14,20,-10,-19
O=C(Cc1ccccc1)Oc1cccc(N2C(=O)CCC2=O)c1,0,1,-3,-1,5,-5
C[N+]12CCC(CC1)C(C(O)(c1ccccc1)c1cccs1)C2 (configuration not stated),1,94*,-33,94*,-7,-16
N#Cc1ccccc1Cn1cc(C(=O)c2cccs2)c2ccccc21,0,-13,-5,6,-3,-17
CS(=O)(=O)c1ccc(C2=C(CNC(=O)c3cccs3)[C@H]3CC[C@@H](C2)N3CCOc2ccccc2)cc1,1,14,-8,9,-4,-14
CCCCn1nnnc1C(CCc1ccccc1)N1CCC(n2c(=O)[nH]c3ccccc32)CC1 (configuration not stated),22,3,-5,3,6,-12
Cc1cnc[nH]1,3,-11,13,-1,1,-2
CCC(CO)(C(=O)OC1CC2CCC(C1)N2C)c1ccccc1 (configuration not stated),1,100*,-17,99*,-16,-33
OC(c1ccccc1)(c1ccc(Cl)cc1)C1CN2CCC1CC2 (configuration not stated),9,44*,-55,60*,-18,-32
O=c1c2ccccc2[nH]c(=S)n1-c1ccc2c(c1)OCCO2,1,-1,13,8,-3,7
Cc1ccc(-c2nc3ccccc3c(=O)n2-c2cccc(O)c2)cc1,3,-4,2,1,-3,-4
CCC[N+]12CCC(CC1)C(=C(c1ccccc1)c1ccccc1)C2,1,57*,-16,94*,-10,-20
N[C@@H](Cc1ccccc1)C(=O)N1C[C@H]2C[C@@H](C1)c1cccc(=O)n1C2,0,92*,-16,6,-3,-17
Cc1ccc2c(c1)C(c1ccccc1)=NCC(=O)N2C,0,-2,-8,23,0,-8
Cc1cc(C)cc(NC(=O)CCNC(=O)N2C[C@H]3C[C@@H](C2)c2cccc(=O)n2C3)c1,2,-19,11,-2,1,3
SMILES,M4 ag,M4 antag,CHRM4 PAM,M5 antag,M5 ag,M5 PAM
CC(=O)OC(C)(C)/C=C/C(=O)C(C)(O)C1C(O)CC2(C)C3CC=C4C(CC(O)C(=O)C4(C)C)C3(C)C(=O)CC12C (configuration not stated),1,-8,16*,-3,3,5
O=c1[nH]c(=S)n(CCC2=CCCCC2)c(O)c1C=NCCCn1ccnc1,-1,29*,-19,10,-8,-19
COc1ccc(C(=O)C2CCCN(C3CSCCSC3)C2)cc1OC (configuration not stated),2,39*,-27,9,-19,-16
CCCC[N+]12CCC(CC1)C(=C(c1ccccc1)c1ccccc1)C2,1,57*,-16,72*,-9,-19
Cc1ccc2nc(-c3ccc(CN4CCC(n5c(=O)[nH]c6ccccc65)CC4)cc3)c(-c3ccccc3)nc2c1,12,11,-5,11,27*,-16
C=CCn1c(O)c(C(CC)=Nc2ccccc2NC(C)=O)c(=O)[nH]c1=O,1,12,28*,-7,-1,2
COc1ccc(CNCCc2ccc3c(c2)OCO3)cc1Br,6,8,-2,10,-4,-2
COc1ccc(C2=NS(=O)(=O)N(C)C(C(=O)N3CCC4(CC3)OCCO4)=C2)cc1OC,3,-10,10,-1,-4,1
COc1ccc(OC)c([C@@H](O)[C@H](C)NC(C)(C)C)c1,0,51*,-15,24,-1,-19
O=C1OC(c2ccc(Cl)cc2)=N/C1=C\N1CC2CC(C1)c1cccc(=O)n1C2 (configuration not stated),1,-5,15,-9,-5,22*
OC(c1ccccc1)(c1ccccc1)C1CN2CCC1CC2 (configuration not stated),1,75*,-21,99*,-12,-22
CCC(=NCc1ccco1)c1c(O)n(-c2ccc(Cl)cc2)c(=O)[nH]c1=O,1,-11,3,8,11,26*
O=[N+]([O-])c1cc(-n2cnnn2)c(O)c([N+](=O)[O-])c1,1,3,30*,4,1,10
O=c1[nH]c(O)c(Cc2ccc3c(c2)OCO3)c(=O)[nH]1,0,1,9,1,-2,4
COP(=O)(NC(=O)C(Cl)(Cl)Cl)OC,0,12,-2,-3,0,-3
